This is an account of results in ChEMBL document CHEMBL5335820, “Novel quinolinepiperazinyl-aryltetrazoles targeting the blood stage of Plasmodium falciparum” (RSC Med Chem, 2024).

Where only a bound is given, the exact number is not on record here.

Data set [1] relates to Plasmodium berghei. Briefly: Antimalarial activity against Plasmodium berghei ANKA infected in mouse model of malaria assessed as reduction in parasite infection by measuring median survival at 100 mg/kg, po. It counts as functional.
The test system of data set [2] is Plasmodium falciparum. Nature of the data set: Antimalarial activity against chloroquine resistant late schizont Plasmodium falciparum INDO infected in human erythrocytes assessed as inhibition of parasite growth incubated for 12 hrs. It is filed as functional, organism-based. Conditions: Erythrocyte. The essentials: (§1)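 PfINDO cultures were staged at 0–6 h (rings), 18–22 h (trophozoites), 30–34 h (early schizonts) and 40–44 h (late schizonts) post-invasion. Each was exposed to varying concentrations for 12 h, washed free of compound by centrifugation, and grown 48 h in drug-free medium. IC50 came from growth curves, with untreated culture as 100% and chloroquine-treated culture as 0% growth.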

A short description of data set [3]: Resistance index, ratio of IC50 of chloroquine resistant Plasmodium falciparum INDO to chloroquine sensitive Plasmodium falciparum 3D7. It counts as functional. The essentials:
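Resistance index = IC50 against PfINDO / IC50 against Pf3D7. Both IC50s came from 72 h SYBR Green I assays.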

Data set [4] concerns Plasmodium falciparum. Nature of the data set: Antiplasmodial activity against chloroquine resistant Plasmodium falciparum INDO infected in human erythrocytes assessed as inhibition of parasite growth at 100 uM incubated for 72 hrs by SYBR green I staining based fluorescence plate reader analysis relative to control. It is filed as functional. Conditions: Erythrocyte. The gist of the method:
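Single-concentration screen at 100 μM against PfINDO, triplicate wells, 72 h. Final DMSO was 0.4%. Growth was read by SYBR Green I lysis (excitation 485, emission 530 nm) and expressed relative to untreated culture, taken as 100% growth.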

The nature of data set [5]: Selectivity index, ratio of CC50 for human HEK293 cells to IC50 of chloroquine resistant Plasmodium falciparum INDO infected in human erythrocytes. Conditions: read-out: Ratio CC50/IC50. It counts as toxicity, cell-based. The essentials:
(§2)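 Selectivity index = CC50 / PfINDO IC50. CC50 came from MTT assays: 10^4 HEK293 or HUH7 cells per well, seeded overnight and exposed to 0–100 μM for 24 h, then MTT for 4 h at 37 °C with formazan dissolved in DMSO and read at A570. Controls were 0.8% DMSO (full growth) and 10% DMSO (zero growth).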

Data set [6] can be described thus: Selectivity index, ratio of CC50 for human Huh-7 cells to IC50 for antiplasmodial activity against chloroquine resistant Plasmodium falciparum INDO infected in human erythrocytes. It is filed as toxicity, cell-based. Conditions: read-out: Ratio CC50/IC50. The gist of the method: as §2
In data set [7] the test system is Plasmodium falciparum. Nature of the data set: Antiplasmodial activity against chloroquine sensitive Plasmodium falciparum 3D7 infected in human erythrocytes assessed as inhibition of parasite growth incubated for 72 hrs by SYBR green I staining based fluorescence plate reader analysis. It is filed as functional, organism-based. Conditions: 3D7, Erythrocyte. The gist of the method:
(§3)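 Pf3D7 or PfINDO was cultured in O+ human erythrocytes at 37 °C under 5% O2/5% CO2/90% N2 and ring-synchronised with 5% sorbitol. Cultures were exposed to 0–100 μM in triplicate for 72 h, with final DMSO 0.4%. After SYBR Green I lysis buffer (1 h, dark, 37 °C), fluorescence was read at 485/530 nm. Chloroquine-well counts were subtracted as background, and IC50 was obtained by non-linear regression.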

A short description of data set [8]: Cytotoxicity against human HEK293 cells assessed as reduction in cell viability incubated for 24 hrs by MTT assay. It counts as toxicity, cell-based. (In general: Formazan colour is commonly taken as a measure of viable cells.)
Data set [9] relates to Plasmodium falciparum. Nature of the data set: Antiplasmodial activity against chloroquine resistant Plasmodium falciparum INDO infected in human erythrocytes assessed as inhibition of parasite growth incubated for 72 hrs by SYBR green I staining based fluorescence plate reader analysis. It counts as functional, organism-based. Conditions: Erythrocyte. The essentials: as §3

In data set [10] the test system is Plasmodium falciparum. Briefly: Antiplasmodial activity against chloroquine resistant ring-stage Plasmodium falciparum INDO infected in human erythrocytes assessed as inhibition of parasite growth incubated for 12 hrs. It counts as functional, organism-based. The conditions noted are these: Erythrocyte. The gist of the method:
as §1

For data set [11], the system named is Plasmodium falciparum. Briefly: Antimalarial activity against chloroquine resistant early schizont Plasmodium falciparum INDO infected in human erythrocytes assessed as inhibition of parasite growth incubated for 12 hrs. It counts as functional, organism-based. The conditions noted are these: Erythrocyte. The gist of the method:
as §1

Data set [12] deals with Plasmodium falciparum. Nature of the data set: Antiplasmodial activity against chloroquine sensitive Plasmodium falciparum 3D7 infected in human erythrocytes assessed as inhibition of parasite growth at 100 uM incubated for 72 hrs by SYBR green I staining based fluorescence plate reader analysis relative to control. It is filed as functional. Conditions: 3D7, Erythrocyte. The gist of the method: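 Pf3D7 grown in O+ human erythrocytes at 4% haematocrit, Albumax (0.05%)-RPMI, 37 °C, 5% O2/5% CO2/90% N2, sorbitol-synchronised at ring stage. Single-point screen at 100 μM, final DMSO 0.4%, triplicate wells, 72 h. Read-out by SYBR Green I lysis buffer (Tris pH 7.5, EDTA, saponin, Triton X-100), 1 h dark at 37 °C, ex 485/em 530 nm. Growth expressed relative to untreated culture.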

Data set [13] deals with Plasmodium falciparum. Nature of the data set: Antimalarial activity against chloroquine resistant trophozoites-stage Plasmodium falciparum INDO infected in human erythrocytes assessed as inhibition of parasite growth incubated for 12 hrs. It is filed as functional, organism-based. Conditions: Erythrocyte. The gist of the method: as §1
The nature of data set [14]: Cytotoxicity against human Huh-7 cells assessed as reduction in cell viability incubated for 24 hrs by MTT assay. It is filed as toxicity, cell-based.

Take `CCN(CC)CCCC(C)Nc1ccnc2cc(Cl)ccc12` (stereo not given) [CHLOROQUINE]: the Survival in [1] came to 28 days.
For the molecule `O=C(Cn1nnc(-c2cccc(Cl)c2)n1)N1CCN(c2ccnc3cc(Cl)ccc23)CC1`, the IC50 in [2] turned out to be 24.8 µM; in data set [7] it was 12.6 µM; in [9] it was 5.91 µM; in data set [10], 19.6 µM; in data set [11], 15.9 µM; in data set [13], 5.39 µM. Also, in [3], the Ratio IC50 came to 0.47. The inhibition at 100 µM in [4] and in data set [12] was more than 50% each time. Besides, the selectivity ratio in [5] is 67.7; in [6], more than 67.7. The CC50 at 24 h in data set [8] and in data set [14] was more than 400 µM throughout.
`Clc1ccc2c(N3CCN(CCCn4nnc(-c5cccc(Br)c5)n4)CC3)ccnc2c1`: the IC50 worked out at 4.62 µM in data set [2]; 3.84 µM in data set [7]; 7.05 µM in data set [9]; 8.67 µM in [10]; 8.24 µM in data set [11]; 7.31 µM in data set [13]. The Ratio IC50 in data set [3] is 1.83. Further, the inhibition at 100 µM in data set [4] and in data set [12] was more than 50% in each case. For the same molecule, the selectivity ratio in data set [5] is 56.8; in data set [6], more than 56.8. Also, the CC50 at 24 h in data set [8] and in [14] was more than 400 µM in each case.
As for `CC(C)c1ccc(-c2nnn(CC(=O)N3CCN(c4ccnc5cc(Cl)ccc45)CC3)n2)cc1`, the IC50 in data set [2] is 26.7 µM; in data set [7], 15.9 µM; in data set [9] it was 6.66 µM; in data set [10], 18.5 µM; in data set [11], 21.5 µM; in data set [13], 24.9 µM. Besides, the Ratio IC50 in data set [3] was 0.42. Moreover, the inhibition at 100 µM in data set [4] and in data set [12] was more than 50% throughout. Moreover, the selectivity ratio in data set [5] is 60.1; in [6], more than 60.1. Also, the CC50 at 24 h in data set [8] and in data set [14] was more than 400 µM in each case.

The IC50 is the concentration that inhibits the measured activity by half. Broadly, the inhibition is the share of the control response that was lost under treatment. The CC50 is the concentration that lowers cell viability or growth by half.
